≈ marks a conversion by molar mass, not a printed value.
Key:
[1] = Cmax in neutropenic BALB/cAnNCr mouse infected with Staphylococcus aureus at 1 mg/kg, sc administered as single dose after 6 hrs of infection; format: ADME, organism-based; set-up: dose 1 mg/kg, route subcutaneous; details: in vivo
Summary of the method: (§1)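 Neutropenic female mice (cyclophosphamide i.p. 250 mg/kg day −4, 100 mg/kg day −1) with HA-MRSA 56 pneumonia (oral inoculum, 10^7 CFU/ml in 3% mucin). Single s.c. dose in sterile water. Plasma by intracardiac puncture at 0.25–4 h, six mice per time point, stabilized with citric acid. Assayed by validated HPLC (LOQ 0.01 µg/ml). Parameters from one-compartment analysis.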

Staphylococcus aureus [2] = experiment: Antimicrobial activity against Staphylococcus aureus infected in BALB/cAnNCr mouse assessed as decrease in bacterial density in lungs relative to control at 1 to 25 mg/kg, sc administered as 1 to 5 times/day after 24 hrs […]; format: functional; details: dose mg/kg 1-5; route subcutaneous
Summary of the method: (§2)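 Neutropenic mice given oral S. aureus inoculum (10^7 CFU/ml in 3% mucin). s.c. dosing of 1–25 mg/kg, once to five times daily, began 6 h post-infection and ran 24 h, five mice per group, with sham-treated controls. Lung homogenates were plated on blood and Columbia agar at 35°C up to 48 h. Log10 CFU/ml at 24 h was compared with untreated controls.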

[3] = fT>MIC required for stasis inhibition of methicillin-suceptible Staphylococcus aureus 29213 infection in neutropenic BALB/cAnNCr mouse; format: functional
[4] = fT>MIC required for stasis inhibition of Staphylococcus aureus infection in neutropenic BALB/cAnNCr mouse; format: functional
[5] = fT>MIC required for 50% inhibition of hospital acquired Staphylococcus aureus 149 infection in neutropenic BALB/cAnNCr mouse; format: functional
[6] = fT>MIC required for 50% inhibition of hospital acquired methicillin-resistant Staphylococcus aureus 56 infection in neutropenic BALB/cAnNCr mouse; format: functional
Summary of the method: (§3)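 Same neutropenic murine pneumonia model, with 24-h lung log10 CFU change (5 mice per group; 1–25 mg/kg s.c., 1–5 times daily). […] ED50, ED80 and stasis exposures were taken from a sigmoid Emax fit for each isolate.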

[7] = fT>MIC required for 50% inhibition of community acquired Staphylococcus aureus 147 infection in neutropenic BALB/cAnNCr mouse; format: functional
Mus musculus = experiment: Volume of distribution in neutropenic BALB/cAnNCr mouse infected with Staphylococcus aureus at 1 mg/kg, sc administered as single dose after 6 hrs of infection; format: ADME, organism-based; set-up: dose 1 mg/kg, route subcutaneous; details: in vivo; summary of the method: as §1
[8] = fT>MIC required for 80% inhibition of methicillin-susceptible Staphylococcus aureus 25923 infection in neutropenic BALB/cAnNCr mouse; format: functional
Staphylococcus aureus [9] = experiment: Antimicrobial activity against hospital acquired methicillin-resistant Staphylococcus aureus 152 infected in BALB/cAnNCr mouse assessed as decrease in bacterial density in lungs at 1 to 25 mg/kg, sc administered as 1 to 5 times/day after 24 hrs […] relative to control; format: functional; details: route subcutaneous
Summary of the method: (§4)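 Female BALB/cAnNCr mice (7–9 weeks) were made neutropenic with cyclophosphamide i.p. at 250 mg/kg on day −4 and 100 mg/kg on day −1. Under isoflurane, mice received an oral inoculum in 3% mucin/saline, with nostrils blocked until aspiration. Drug (1–25 mg/kg s.c., once to five times daily, water vehicle) or sham started 6 h post-inoculation. Lungs were harvested at 24 h, homogenized and plated on blood and Columbia agar at 35°C. Mean log10 CFU/ml was compared with the 0-h untreated baseline; 5 mice per group.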

[10] = fT>MIC required for 80% inhibition of hospital acquired methicillin-resistant Staphylococcus aureus 152 infection in neutropenic BALB/cAnNCr mouse; format: functional; summary of the method: as §3
[11] = fT>MIC required for 50% inhibition of community acquired Staphylococcus aureus 146 infection in neutropenic BALB/cAnNCr mouse; format: functional
[12] = fT>MIC required for 50% inhibition of community acquired Staphylococcus aureus 144 infection in neutropenic BALB/cAnNCr mouse; format: functional; summary of the method: as §3
[13] = Elimination clearance in neutropenic BALB/cAnNCr mouse infected with Staphylococcus aureus at 1 mg/kg, sc administered as single dose after 6 hrs of infection; format: ADME, organism-based; set-up: dose 1 mg/kg, route subcutaneous; details: in vivo; summary of the method: as §1
[14] = fT>MIC in neutropenic BALB/cAnNCr mouse plasma infected with Staphylococcus aureus at 1 to 25 mg/kg, sc administered 1 to 5 times/day after 24 hrs HPLC; format: functional; details: route subcutaneous
Summary of the method: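 Exposure indices used free plasma drug, correcting with 19% mouse protein binding supplied by the sponsor. The regimens were s.c. 1–25 mg/kg given 1–5 times daily for 24 h to neutropenic mice with S. aureus pneumonia. MICs were determined in triplicate by CLSI broth microdilution. PK came from the single-dose HPLC study.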

[15] = fCmax/MIC required for 50% inhibition of Staphylococcus aureus infection in neutropenic BALB/cAnNCr mouse; format: functional
[16] = Tmax in neutropenic BALB/cAnNCr mouse infected with Staphylococcus aureus at 1 mg/kg, sc administered as single dose after 6 hrs of infection; format: ADME, organism-based; set-up: dose 1 mg/kg, route subcutaneous; details: in vivo; summary of the method: as §1
Staphylococcus aureus [17] = experiment: Antimicrobial activity against methicillin-susceptible Staphylococcus aureus ATCC 29213 by broth microdilution method; format: functional
Summary of the method: (§5)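 Broth microdilution run in triplicate following CLSI guidelines. Isolates were stored at –80°C in double-strength skim milk and subcultured twice on Trypticase soy agar with 5% sheep blood before testing.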

Staphylococcus aureus [18] = experiment: Antimicrobial activity against community acquired methicillin-resistant Staphylococcus aureus 146 infected in BALB/cAnNCr mouse assessed as decrease in bacterial density in lungs at 1 to 25 mg/kg, sc administered as 1 to 5 times/day after 24 hrs […] relative to control; format: functional; details: route subcutaneous; summary of the method: as §4
[19] = Cmax in neutropenic BALB/cAnNCr mouse infected with Staphylococcus aureus at 10 mg/kg, sc administered as single dose after 6 hrs of infection; format: ADME, organism-based; set-up: dose 10 mg/kg, route subcutaneous; details: in vivo; summary of the method: as §1
[20] = Elimination half life in neutropenic BALB/cAnNCr mouse infected with Staphylococcus aureus at 25 mg/kg, sc administered as single dose after 6 hrs of infection; format: ADME, organism-based; set-up: dose 25 mg/kg, route subcutaneous; details: in vivo; summary of the method: as §1
Staphylococcus aureus [21] = experiment: Antimicrobial activity against methicillin-susceptible Staphylococcus aureus 25923 infected in BALB/cAnNCr mouse assessed as decrease in bacterial density in lungs at 1 to 25 mg/kg, sc administered as 1 to 5 times/day after 24 hrs […] relative to control; format: functional; details: dose mg/kg 1-5; route subcutaneous; summary of the method: as §2
[22] = fT>MIC required for 80% inhibition of community acquired methicillin-resistant Staphylococcus aureus 147 infection in neutropenic BALB/cAnNCr mouse; format: functional; summary of the method: as §3
Staphylococcus aureus [23] = experiment: Antimicrobial activity against hospital acquired methicillin-resistant Staphylococcus aureus 56 by broth microdilution method; format: functional; summary of the method: as §5
[24] = fT>MIC required for stasis inhibition of community acquired methicillin-resistant Staphylococcus aureus 146 infection in neutropenic BALB/cAnNCr mouse; format: functional; summary of the method: as §3
[25] = Elimination clearance in neutropenic BALB/cAnNCr mouse infected with Staphylococcus aureus at 10 mg/kg, sc administered as single dose after 6 hrs of infection; format: ADME, organism-based; set-up: dose 10 mg/kg, route subcutaneous; details: in vivo; summary of the method: as §1
[26] = fT>MIC required for 80% inhibition of methicillin-susceptible Staphylococcus aureus […] infection in neutropenic BALB/cAnNCr mouse; format: functional

Q: Which Cmax [1] does the source give for Nc1nc(/C(=N/O)C(=O)N[C@@H]2C(=O)N3C(C(=O)O)=C(/C=C4\CCN([C@@H]5CCNC5)C4=O)CS[C@H]23)ns1 [CEFTOBIPROLE] here?
A: The Cmax was 1740 ng/mL.

Q: What about the log10cfu (Staphylococcus aureus [2]) of the same molecule?
A: The log10cfu was 2.5.

Q: And the “fT>MIC” value [3]?
A: Its value is 13.3%.

Q: And the “fT>MIC” value [4]?
A: Its value is 11%.

Q: And the “fT>MIC” value [5]?
A: The value was 8.6%.

Q: What about the “fT>MIC” value [6] of the same molecule?
A: The value was 13.7%.

Q: And the “fT>MIC” value [7]?
A: Its value is 17.1%.

Q: What about the Vd (Mus musculus) of the same molecule?
A: The Vd was 0.19 L/kg.

Q: And the “fT>MIC” value [8]?
A: The value was 10.2%.

Q: And the log10cfu (Staphylococcus aureus [9])?
A: The log10cfu was 3.8.

Q: And the “fT>MIC” value [10]?
A: The value was 15.9%.

Q: What about the “fT>MIC” value [11] of the same molecule?
A: Its value is 5.5%.

Q: And the “fT>MIC” value [12]?
A: Its value is 13.8%.

Q: And the CL/F [13]?
A: Its CL/F is 9 mL/min/kg.

Q: And the “fT>MIC” value [14]?
A: Its value is 3%.

Q: What about the fCmax/MIC [15] of the same molecule?
A: The fCmax/MIC was 2.

Q: What about the Tmax [16] of the same molecule?
A: Its Tmax is 28.8 min.

Q: And the MIC (Staphylococcus aureus [17])?
A: Its MIC is 0.25 µg/mL (≈ 0.468 µM).

Q: What about the log10cfu (Staphylococcus aureus [18]) of the same molecule?
A: The log10cfu was 3.6.

Q: What about the Cmax [19] of the same molecule?
A: Its Cmax is 19800 ng/mL.

Q: And the half-life [20]?
A: The half-life was 24 min.

Q: And the log10cfu (Staphylococcus aureus [21])?
A: Its log10cfu is 4.2.

Q: What about the “fT>MIC” value [22] of the same molecule?
A: The value was 21.6%.

Q: And the MIC (Staphylococcus aureus [23])?
A: Its MIC is 1 µg/mL (≈ 1.87 µM).

Q: What about the “fT>MIC” value [24] of the same molecule?
A: The value was 5.6%.

Q: And the CL/F [25]?
A: The CL/F was 10.5 mL/min/kg.

Q: What about the “fT>MIC” value [26] of the same molecule?
A: The value was 19.5%.

From ChEMBL document CHEMBL1275429, “Pharmacodynamic characterization of ceftobiprole in experimental pneumonia caused by phenotypically diverse Staphylococcus aureus strains” (Antimicrob Agents Chemother, 2008)
